Measurements as given in ChEMBL document CHEMBL3616405 (J Med Chem, 2015).
pEC50, pIC50: −log10 of the molar value.

Columns and labels:
[1] = molecular target: T1, Glucagon-like peptide 1 receptor (Homo sapiens, UniProt P43220); experiment: Displacement of [125I]-GLP1 from human GLP1 receptor expressed in BHK cells after 2 hrs in absence of human serum albumin; assay type: cell-based
[2] = molecular target: T1, Glucagon-like peptide 1 receptor; experiment: Displacement of [125I]-GLP1 from human GLP1 receptor expressed in BHK cells after 2 hrs in presence of 2% human serum albumin; assay type: cell-based
[3] = molecular target: T1, Glucagon-like peptide 1 receptor; experiment: Agonist activity at human GLP1 receptor expressed in BHK cells after 3 hrs by CRE firefly luciferase reporter gene assay in absence of human serum albumin; assay type: functional, cell-based
[4] = tested on: Mus musculus; experiment: Antihyperglycaemic activity in sc dosed db/db mouse assessed as reduction of blood glucose level by glucose oxidase method; assay type: functional, organism-based
Outline: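 Male db/db mice (10–12 weeks old, blood glucose above 10 mM), group-housed, fed chow and acidified water ad libitum. Doses of 0.3–100 nmol/kg were given s.c. at 6 mL/kg in 50 mM phosphate with 0.05% Tween 80, pH 8. Tail-tip capillary blood glucose was measured by glucose oxidase at 0, 1, 2, 3, 6, 24 and 48 h. […] Values are mean ± SEM.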

[5] = tested on: Mus musculus; experiment: Antiobesity activity in sc dosed db/db mouse assessed as reduction of body weight; assay type: functional, organism-based

T1 sequence (P43220 whole entry): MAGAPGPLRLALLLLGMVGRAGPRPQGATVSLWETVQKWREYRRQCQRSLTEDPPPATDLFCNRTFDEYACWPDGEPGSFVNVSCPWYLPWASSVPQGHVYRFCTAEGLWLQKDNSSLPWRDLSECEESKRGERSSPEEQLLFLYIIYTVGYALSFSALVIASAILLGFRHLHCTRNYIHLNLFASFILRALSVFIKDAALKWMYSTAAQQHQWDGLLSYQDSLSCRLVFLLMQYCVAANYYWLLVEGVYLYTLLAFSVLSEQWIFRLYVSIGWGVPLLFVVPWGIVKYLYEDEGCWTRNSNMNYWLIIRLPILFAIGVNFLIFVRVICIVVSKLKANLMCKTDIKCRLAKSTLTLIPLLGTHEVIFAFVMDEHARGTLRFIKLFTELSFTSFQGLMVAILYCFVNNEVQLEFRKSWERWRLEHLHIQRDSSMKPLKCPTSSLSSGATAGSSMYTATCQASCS

Row | Molecule | pIC50 [1] | pIC50 [2] | pEC50 [3] | pIC50 ([1]; bhk) | pIC50 ([2]; bhk) | pEC50 ([3]; bhk) | Activity [4] | Activity [5]
1 | CCCCCCCCCCCCCCCCCC(=O)N[C@@H](CCC(=O)NCCOCCOCC(=O)NCCOCCOCC(=O)NCCCC[C@H](NC(=O)[C@H](C)NC(=O)[C@H](C)NC(=O)[C@H](CCC(N)=O)NC(=O)CNC(=O)[C@H](CCC(=O)O)NC(=O)[C@H](CC(C)C)NC(=O)[C@H](Cc1ccc(O)cc1)NC(=O)[C@H](CO)NC(=O)[C@H](CO)NC(=O)[C@@H](NC(=O)[C@H](CC(=O)O)NC(=O)[C@H](CO)NC(=O)[C@@H](NC(=O)[C@H](Cc1ccccc1)NC(=O)[C@@H](NC(=O)CNC(=O)[C@H](CCC(=O)O)NC(=O)C(C)(C)NC(=O)[C@@H](N)Cc1c[nH]cn1)[C@@H](C)O)[C@@H](C)O)C(C)C)C(=O)N[C@@H](CCC(=O)O)C(=O)N[C@@H](Cc1ccccc1)C(=O)N[C@H](C(=O)N[C@@H](C)C(=O)N[C@@H](Cc1c[nH]c2ccccc12)C(=O)N[C@@H](CC(C)C)C(=O)N[C@H](C(=O)N[C@@H](CCCNC(=N)N)C(=O)NCC(=O)N[C@@H](CCCNC(=N)N)C(=O)NCC(=O)O)C(C)C)[C@@H](C)CC)C(=O)O | 10.40 | 8.70 | 11.49 | – | – | – | – | –
2 | CCCCCCCCCCCCCCCC(=O)N[C@@H](CCC(=O)NCCOCCOCC(=O)NCCOCCOCC(=O)NCCOCCOCC(=O)NCCCC[C@H](NC(=O)[C@H](C)NC(=O)[C@H](C)NC(=O)[C@H](CCC(N)=O)NC(=O)CNC(=O)[C@H](CCC(=O)O)NC(=O)[C@H](CC(C)C)NC(=O)[C@H](Cc1ccc(O)cc1)NC(=O)[C@H](CO)NC(=O)[C@H](CO)NC(=O)[C@@H](NC(=O)[C@H](CC(=O)O)NC(=O)[C@H](CO)NC(=O)[C@@H](NC(=O)[C@H](Cc1ccccc1)NC(=O)[C@@H](NC(=O)CNC(=O)[C@H](CCC(=O)O)NC(=O)C(C)(C)NC(=O)[C@@H](N)Cc1c[nH]cn1)[C@@H](C)O)[C@@H](C)O)C(C)C)C(=O)N[C@@H](CCC(=O)O)C(=O)N[C@@H](Cc1ccccc1)C(=O)N[C@H](C(=O)N[C@@H](C)C(=O)N[C@@H](Cc1c[nH]c2ccccc12)C(=O)N[C@@H](CC(C)C)C(=O)N[C@H](C(=O)N[C@@H](CCCNC(=N)N)C(=O)NCC(=O)N[C@@H](CCCNC(=N)N)C(=O)NCC(=O)O)C(C)C)[C@@H](C)CC)C(=O)O | – | – | – | 10.52 | 9.66 | 11.37 | – | –
3 | CC[C@H](C)[C@H](NC(=O)[C@H](Cc1ccccc1)NC(=O)[C@H](CCC(=O)O)NC(=O)[C@H](CCCCNC(=O)COCCOCCNC(=O)COCCOCCNC(=O)CC[C@H](NC(=O)CCCCCCCCCCCCCCCCCCCCC(=O)O)C(=O)O)NC(=O)[C@H](C)NC(=O)[C@H](C)NC(=O)[C@H](CCC(N)=O)NC(=O)CNC(=O)[C@H](CCC(=O)O)NC(=O)[C@H](CC(C)C)NC(=O)[C@H](Cc1ccc(O)cc1)NC(=O)[C@H](CO)NC(=O)[C@H](CO)NC(=O)[C@@H](NC(=O)[C@H](CC(=O)O)NC(=O)[C@H](CO)NC(=O)[C@@H](NC(=O)[C@H](Cc1ccccc1)NC(=O)[C@@H](NC(=O)CNC(=O)[C@H](CCC(=O)O)NC(=O)C(C)(C)NC(=O)[C@@H](N)Cc1c[nH]cn1)[C@@H](C)O)[C@@H](C)O)C(C)C)C(=O)N[C@@H](C)C(=O)N[C@@H](Cc1c[nH]c2ccccc12)C(=O)N[C@@H](CC(C)C)C(=O)N[C@H](C(=O)N[C@@H](CCCNC(=N)N)C(=O)NCC(=O)N[C@@H](CCCNC(=N)N)C(=O)NCC(=O)O)C(C)C | 9.68 | 7.61 | 10.61 | – | – | – | – | –
4 | CC[C@H](C)[C@H](NC(=O)[C@H](Cc1ccccc1)NC(=O)[C@H](CCC(=O)O)NC(=O)[C@H](CCCCN)NC(=O)[C@H](C)NC(=O)[C@H](C)NC(=O)[C@H](CCC(N)=O)NC(=O)CNC(=O)[C@H](CCC(=O)O)NC(=O)[C@H](CC(C)C)NC(=O)[C@H](Cc1ccc(O)cc1)NC(=O)[C@H](CO)NC(=O)[C@H](CO)NC(=O)[C@@H](NC(=O)[C@H](CC(=O)O)NC(=O)[C@H](CO)NC(=O)[C@@H](NC(=O)[C@H](Cc1ccccc1)NC(=O)[C@@H](NC(=O)CNC(=O)[C@H](CCC(=O)O)NC(=O)C(C)(C)NC(=O)[C@@H](N)Cc1c[nH]cn1)[C@@H](C)O)[C@@H](C)O)C(C)C)C(=O)N[C@@H](C)C(=O)N[C@@H](Cc1c[nH]c2ccccc12)C(=O)N[C@@H](CC(C)C)C(=O)N[C@H](C(=O)N[C@@H](CCCNC(=N)N)C(=O)NCC(=O)N[C@@H](CCCNC(=N)N)C(=O)NCC(=O)N[C@@H](CCCCNC(=O)COCCOCCNC(=O)COCCOCCNC(=O)CCCCCCCCCCCCCCCCC(=O)O)C(=O)O)C(C)C | 9.57 | 8.17 | 10.17 | – | – | – | – | –

Second part, led by results:

Row | pIC50 [1] | pIC50 [2] | pEC50 [3] | pIC50 ([1]; bhk) | pIC50 ([2]; bhk) | pEC50 ([3]; bhk) | Activity [4] | Molecule | Activity [5]
5 | 8.58 | 8.05 | 10.80 | – | – | – | – | CC[C@H](C)[C@H](NC(=O)[C@H](Cc1ccccc1)NC(=O)[C@H](CCC(=O)O)NC(=O)[C@H](CCCCNC(=O)COCCOCCNC(=O)COCCOCCNC(=O)CC[C@H](NC(=O)CCCCCCCCCCCCC(=O)O)C(=O)O)NC(=O)[C@H](C)NC(=O)[C@H](C)NC(=O)[C@H](CCC(N)=O)NC(=O)CNC(=O)[C@H](CCC(=O)O)NC(=O)[C@H](CC(C)C)NC(=O)[C@H](Cc1ccc(O)cc1)NC(=O)[C@H](CO)NC(=O)[C@H](CO)NC(=O)[C@@H](NC(=O)[C@H](CC(=O)O)NC(=O)[C@H](CO)NC(=O)[C@@H](NC(=O)[C@H](Cc1ccccc1)NC(=O)[C@@H](NC(=O)CNC(=O)[C@H](CCC(=O)O)NC(=O)C(C)(C)NC(=O)[C@@H](N)Cc1c[nH]cn1)[C@@H](C)O)[C@@H](C)O)C(C)C)C(=O)N[C@@H](C)C(=O)N[C@@H](Cc1c[nH]c2ccccc12)C(=O)N[C@@H](CC(C)C)C(=O)N[C@H](C(=O)N[C@@H](CCCNC(=N)N)C(=O)NCC(=O)N[C@@H](CCCNC(=N)N)C(=O)NCC(=O)O)C(C)C | –
6 | – | – | – | – | – | – | Dose-dependent effect | SEMAGLUTIDE | Dose-dependent effect
7 | 9.03 | 7.69 | 11.07 | – | – | – | – | CC[C@H](C)[C@H](NC(=O)[C@H](Cc1ccccc1)NC(=O)[C@H](CCC(=O)O)NC(=O)[C@H](CCCCNC(=O)COCCOCCNC(=O)COCCOCCNC(=O)CC[C@H](NC(=O)CCCCCCCCCCCCCCC(=O)O)C(=O)O)NC(=O)[C@H](C)NC(=O)[C@H](C)NC(=O)[C@H](CCC(N)=O)NC(=O)CNC(=O)[C@H](CCC(=O)O)NC(=O)[C@H](CC(C)C)NC(=O)[C@H](Cc1ccc(O)cc1)NC(=O)[C@H](CO)NC(=O)[C@H](CO)NC(=O)[C@@H](NC(=O)[C@H](CC(=O)O)NC(=O)[C@H](CO)NC(=O)[C@@H](NC(=O)[C@H](Cc1ccccc1)NC(=O)[C@@H](NC(=O)CNC(=O)[C@H](CCC(=O)O)NC(=O)C(C)(C)NC(=O)[C@@H](N)Cc1c[nH]cn1)[C@@H](C)O)[C@@H](C)O)C(C)C)C(=O)N[C@@H](C)C(=O)N[C@@H](Cc1c[nH]c2ccccc12)C(=O)N[C@@H](CC(C)C)C(=O)N[C@H](C(=O)N[C@@H](CCCNC(=N)N)C(=O)NCC(=O)N[C@@H](CCCNC(=N)N)C(=O)NCC(=O)O)C(C)C | –
